Test results taken from ChEMBL document CHEMBL4406830, “Galloyl esters of trans-stilbenes are inhibitors of FASN with anticancer activity on non-small cell lung cancer cells” (Eur J Med Chem, 2019).
Active and inactive are the calls of the source. The rule behind the calls is not given here.

Tests used:
[1] = target: Fatty acid synthase (Homo sapiens) (UniProt P49327); assay: Inhibition of FASN in human PC9 cells harboring FASN expression and EGFR delE746-A750 mutant assessed as disruption of AKT/FASN positive feedback loop by measuring ratio of phosphoAKT/AKT expression at 2 uM after 48 hrs in presence of exogenous lipid concentrate by Western immunoblot based densitometric assay relative to control; assay type: cell-based
Sequence of Fatty acid synthase (Homo sapiens) (P49327 whole entry, looked up): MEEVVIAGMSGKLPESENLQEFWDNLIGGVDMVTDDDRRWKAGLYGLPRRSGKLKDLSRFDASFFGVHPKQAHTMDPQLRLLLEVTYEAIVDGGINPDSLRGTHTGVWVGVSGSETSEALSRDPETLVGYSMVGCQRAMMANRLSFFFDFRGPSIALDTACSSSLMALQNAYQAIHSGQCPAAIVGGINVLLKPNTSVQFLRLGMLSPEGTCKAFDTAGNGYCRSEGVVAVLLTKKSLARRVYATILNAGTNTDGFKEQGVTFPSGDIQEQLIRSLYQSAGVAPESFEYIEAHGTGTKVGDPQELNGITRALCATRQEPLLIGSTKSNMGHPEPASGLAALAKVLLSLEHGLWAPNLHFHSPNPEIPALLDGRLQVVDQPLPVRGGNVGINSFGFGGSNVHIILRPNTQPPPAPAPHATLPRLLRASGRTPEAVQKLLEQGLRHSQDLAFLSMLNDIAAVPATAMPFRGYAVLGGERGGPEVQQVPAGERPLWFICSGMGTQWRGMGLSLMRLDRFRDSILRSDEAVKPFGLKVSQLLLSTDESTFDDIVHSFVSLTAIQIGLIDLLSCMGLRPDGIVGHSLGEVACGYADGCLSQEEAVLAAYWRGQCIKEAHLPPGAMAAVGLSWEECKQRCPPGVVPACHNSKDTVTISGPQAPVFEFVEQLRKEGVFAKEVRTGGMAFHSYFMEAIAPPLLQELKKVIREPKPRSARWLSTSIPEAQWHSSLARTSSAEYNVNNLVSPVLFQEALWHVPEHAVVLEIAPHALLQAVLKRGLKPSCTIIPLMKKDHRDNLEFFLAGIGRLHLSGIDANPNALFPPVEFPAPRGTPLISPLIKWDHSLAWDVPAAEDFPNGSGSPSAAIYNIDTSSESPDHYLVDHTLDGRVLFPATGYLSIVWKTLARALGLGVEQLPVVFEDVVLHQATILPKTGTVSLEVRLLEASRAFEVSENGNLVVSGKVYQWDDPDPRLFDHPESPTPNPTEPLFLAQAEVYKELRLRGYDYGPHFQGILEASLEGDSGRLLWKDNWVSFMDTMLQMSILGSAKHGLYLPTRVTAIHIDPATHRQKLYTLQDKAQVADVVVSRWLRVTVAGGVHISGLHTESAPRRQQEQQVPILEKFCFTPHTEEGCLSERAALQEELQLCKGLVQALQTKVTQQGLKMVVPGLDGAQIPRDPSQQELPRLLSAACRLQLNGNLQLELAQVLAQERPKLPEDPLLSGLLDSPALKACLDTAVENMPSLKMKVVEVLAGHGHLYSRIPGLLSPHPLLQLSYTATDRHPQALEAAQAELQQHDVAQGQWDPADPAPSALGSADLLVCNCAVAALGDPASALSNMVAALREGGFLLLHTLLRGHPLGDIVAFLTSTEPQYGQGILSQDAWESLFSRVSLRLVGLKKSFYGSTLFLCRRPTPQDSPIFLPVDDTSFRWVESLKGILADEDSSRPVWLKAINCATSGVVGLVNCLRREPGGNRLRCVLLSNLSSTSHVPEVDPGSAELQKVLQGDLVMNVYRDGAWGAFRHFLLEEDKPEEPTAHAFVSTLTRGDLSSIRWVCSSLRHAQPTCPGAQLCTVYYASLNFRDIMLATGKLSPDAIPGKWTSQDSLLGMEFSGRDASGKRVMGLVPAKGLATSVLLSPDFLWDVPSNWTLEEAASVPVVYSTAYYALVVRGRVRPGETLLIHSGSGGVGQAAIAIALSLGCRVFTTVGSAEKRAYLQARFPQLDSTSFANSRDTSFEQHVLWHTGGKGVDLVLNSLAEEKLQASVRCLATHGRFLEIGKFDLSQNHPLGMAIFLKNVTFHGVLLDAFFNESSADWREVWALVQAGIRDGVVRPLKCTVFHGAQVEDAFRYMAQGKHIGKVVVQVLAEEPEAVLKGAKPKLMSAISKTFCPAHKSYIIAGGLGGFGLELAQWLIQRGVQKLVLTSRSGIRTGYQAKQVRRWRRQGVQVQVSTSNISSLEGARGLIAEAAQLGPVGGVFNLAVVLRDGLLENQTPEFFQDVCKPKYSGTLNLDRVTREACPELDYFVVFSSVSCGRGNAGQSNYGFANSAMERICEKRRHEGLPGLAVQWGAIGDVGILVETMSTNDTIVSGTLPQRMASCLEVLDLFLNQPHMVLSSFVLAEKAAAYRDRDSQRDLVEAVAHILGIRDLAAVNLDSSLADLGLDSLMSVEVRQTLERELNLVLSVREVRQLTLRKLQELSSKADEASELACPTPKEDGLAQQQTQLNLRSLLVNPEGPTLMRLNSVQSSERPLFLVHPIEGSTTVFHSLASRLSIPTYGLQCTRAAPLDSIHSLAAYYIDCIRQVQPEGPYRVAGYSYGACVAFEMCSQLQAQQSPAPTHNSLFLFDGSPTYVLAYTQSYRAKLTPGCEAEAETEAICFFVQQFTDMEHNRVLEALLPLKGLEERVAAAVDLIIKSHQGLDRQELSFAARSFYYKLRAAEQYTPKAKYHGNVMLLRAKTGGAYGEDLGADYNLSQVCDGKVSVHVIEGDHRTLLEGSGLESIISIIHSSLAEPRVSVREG
Method in brief: (§1)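 PC-9 (2 µM) or H1703 (1 µM) cells were treated with compound, with or without lipid concentrate (1% v/v per figure legend), for 48 h. Cells were lysed in RIPA buffer and lysates run on SDS-PAGE western blots for FASN, AKT, phospho-AKT S473 and GAPDH. Bands were quantified by densitometry and normalised to untreated control.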

[2] = target: Fatty acid synthase (Homo sapiens) (UniProt P49327); assay: Inhibition of FASN in human NCI-H1703 cells expressing FASN assessed as disruption of AKT/FASN positive feedback loop by measuring decrease in FASN expression at 1 uM after 48 hrs in presence of exogenous lipid concentrate by Western immunoblot based densitometric assay relative to control; assay type: cell-based; method in brief: as §1
[3] = Selectivity index, ratio of IC50 for human SAE cells lacking FASN expression to IC50 for human PC9 cells harboring FASN expression and EGFR delE746-A750 mutant
Method in brief: (§2)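 Index is the SAEC IC50 divided by the IC50 in the FASN-expressing NSCLC line. IC50s came from MTS viability after 72 h exposure at 37 °C, 5% CO2, DMSO 0.1% v/v. Absorbance was read at 490 nm after 2 h. The fit was % viability against log concentration, with 4 technical repeats and 3 independent experiments. NSCLC lines were grown in RPMI/10% FBS; SAEC in BEGM.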

[4] = target: Fatty acid synthase (Homo sapiens) (UniProt P49327); assay: Inhibition of FASN in human NCI-H1703 cells expressing FASN assessed as disruption of AKT/FASN positive feedback loop by measuring decrease in AKT expression at 5 uM after 48 hrs by Western immunoblot based densitometric assay relative to control; assay type: cell-based
Method in brief: (§3)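 PC-9 or H1703 cells were seeded at 8 × 10^5 per 100 mm dish and treated for 48 h at 1 or 5 µM (or 5, 50 and 100 µM). RIPA lysates were BCA-quantified and run on 8% SDS-PAGE, then transferred to PVDF. Blots were probed for FASN, AKT, phospho-AKT S473 and GAPDH and detected by ECL. Bands were quantified by densitometry and normalised to vehicle control.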

NCI-H1703 [5] = assay: Antiproliferative activity against human NCI-H1703 cells expressing FASN assessed as reduction in cell viability after 72 hrs by MTS assay; assay type: functional, cell-based; conditions: NCI-H1703, 72 h
Method in brief: (§4)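 ATCC-sourced cells. H1299, H1650, H1703 and PC-9 were grown in RPMI 1640 with 10% FBS. A549 was grown in high-glucose DMEM with 10% FBS and 1 mM pyruvate. SAEC was grown in BEGM. Cells were seeded at 3 × 10^3 per well (H1650 3.5 × 10^3) and left to attach overnight. Serial dilutions from DMSO stocks were added, 0.1% DMSO final, for 72 h at 37 °C, 5% CO2. Medium was replaced, MTS added, and A490 read after 2 h. IC50 was taken from % viability versus log concentration, 3 experiments.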

NCI-H1703 [6] = assay: Antiproliferative activity against human NCI-H1703 cells expressing FASN assessed as growth inhibition at 25 uM after 72 hrs by MTS assay relative to control; assay type: functional; conditions: NCI-H1703, 72 h
Method in brief: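 H1703 cells were treated with a single 25 µM concentration for 72 h. Viability was measured by MTS at 490 nm, with 0.1% DMSO and media-only correction, relative to untreated control. Mean ± SD of n = 3 independent determinations, unpaired t test against control.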

NCI-H1703 [7] = assay: Antiproliferative activity against human NCI-H1703 cells expressing FASN assessed as cell viability at 1 uM after 72 hrs in presence of exogenous lipid concentrate by MTS assay; assay type: functional, cell-based
Method in brief: (§5)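 Cells were treated as in the MTS viability assay. After 6 h, chemically defined lipid concentrate was added to 2% v/v final. Incubation continued for a further 72 h, then viability was read by MTS at 490 nm. Cells were treated at 2 µM (PC-9) or 1 µM (H1703). Mean ± SD, n = 3, compared with compound alone.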

[8] = target: Fatty acid synthase (Homo sapiens) (UniProt P49327); assay: Inhibition of FASN in human PC9 cells harboring FASN expression and EGFR delE746-A750 mutant assessed as disruption of AKT/FASN positive feedback loop by measuring decrease in ratio of phosphoAKT/AKT expression at 2 uM after 48 hrs by Western immunoblot based densitometric assay relative to control; assay type: cell-based; method in brief: as §1
PC-9 [9] = assay: Antiproliferative activity against human PC9 cells harboring FASN expression and EGFR delE746-A750 mutant assessed as reduction in cell viability after 72 hrs by MTS assay; assay type: functional, cell-based; conditions: PC-9, 72 h; method in brief: as §4
NCI-H1299 = assay: Antiproliferative activity against human NCI-H1299 cells expressing FASN assessed as reduction in cell viability after 72 hrs by MTS assay; assay type: functional, cell-based; conditions: NCI-H1299, 72 h; method in brief: as §4
[10] = target: Fatty acid synthase (Homo sapiens) (UniProt P49327); assay: Inhibition of FASN in human NCI-H1703 cells expressing FASN assessed as disruption of AKT/FASN positive feedback loop by measuring decrease in FASN expression at 1 uM after 48 hrs by Western immunoblot based densitometric assay relative to control; assay type: cell-based; method in brief: as §3
[11] = Selectivity index, ratio of IC50 for human SAE cells lacking FASN expression to IC50 for human NCI-H1703 cells expressing FASN; method in brief: as §2
[12] = target: Fatty acid synthase (Homo sapiens) (UniProt P49327); assay: Inhibition of FASN in human NCI-H1703 cells expressing FASN assessed as disruption of AKT/FASN positive feedback loop by measuring decrease in phosphorylated AKT expression at 1 uM after 48 hrs by Western immunoblot based densitometric assay relative to control; assay type: cell-based; method in brief: as §3
[13] = target: Fatty acid synthase (Homo sapiens) (UniProt P49327); assay: Inhibition of FASN in human NCI-H1703 cells expressing FASN assessed as disruption of AKT/FASN positive feedback loop by measuring decrease in phosphorylated AKT expression at 5 uM after 48 hrs by Western immunoblot based densitometric assay relative to control; assay type: cell-based; method in brief: as §3
[14] = Selectivity index, ratio of IC50 for human SAE cells lacking FASN expression to IC50 for human A549 cells expressing FASN
Method in brief: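 The ratio IC50(SAEC)/IC50(NSCLC line) was calculated from 72 h MTS viability IC50 values.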

[15] = Cytotoxicity against human SAE cells lacking FASN expression assessed as reduction in cell viability after 72 hrs by MTS assay; assay type: cell-based; method in brief: as §4
PC-9 [16] = assay: Antiproliferative activity against human PC9 cells harboring FASN expression and EGFR delE746-A750 mutant assessed as cell viability at 2 uM after 72 hrs in presence of exogenous lipid concentrate by MTS assay; assay type: functional, cell-based; method in brief: as §5
NCI-H1703 [17] = assay: Induction of apoptosis in human NCI-H1703 cells expressing FASN assessed as increase in late apoptotic cells at 5 uM after 72 hrs by Annexin-V FITC/PI staining-based flow cytometry; assay type: functional, cell-based
[18] = target: Fatty acid synthase (Homo sapiens) (UniProt P49327); assay: Inhibition of FASN in human PC9 cells harboring FASN expression and EGFR delE746-A750 mutant assessed as disruption of AKT/FASN positive feedback loop by measuring reduction in phosphorylated AKT expression at 5 uM after 48 hrs by Western immunoblot based densitometric assay relative to control; assay type: cell-based; method in brief: as §3

Ratio [1] | Ratio [2] | Ratio [4] | IC50 (NCI-H1703 [5]) [µM] | Ratio [8] | IC50 (PC-9 [9]) [µM] | IC50 (NCI-H1299) [µM] | Ratio [10] | Ratio [12] | Ratio [13] | Ratio [18] | SMILES | Ratio IC50 [3] | inhibition at 25 µM (NCI-H1703 [6]) [%] | inhibition (NCI-H1703 [7]) | Ratio IC50 [11] | Ratio IC50 [14] | IC50 [15] [µM] | inhibition (PC-9 [16]) | Activity (NCI-H1703 [17])
0.87 | 1.64 | 0.11 | 1.28 | 0.12 | 5 | 3.1 | 0.38 to 0.39 | 0.57 | 0.04 | 0.29 | O=C(Oc1ccc(/C=C/c2cccc(OC(=O)c3cc(O)c(O)c(O)c3)c2)cc1)c1cc(O)c(O)c(O)c1 | 1.4 | > 50 | inactive | 5.3 | 3 | 6.8 | inactive | Active
0.57 | 0.74 | 0.01 | 0.97 | 0.13 | 2.3 | 3.3 | 0.11 to 0.24 | 0.09 | 0.001 | 0.2 | O=C(Oc1ccc(/C=C/c2ccc(OC(=O)c3cc(O)c(O)c(O)c3)cc2)cc1)c1cc(O)c(O)c(O)c1 | 2.2 | > 50 | inactive | 5.2 | 2.4 | 5 | inactive | Active
